Assay results as given in ChEMBL document CHEMBL4609998 (Bioorg Med Chem, 2020).
Calls of active or inactive are those of the source. No cut-off for these calls is given here.

Experiments:
Homo sapiens = species: Homo sapiens; assay: Antiproliferative activity against human G317 cell spheroid assessed as reduction in cell viability incubated for 8 days; format: functional
Procedure, shortened: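 G317 patient-derived glioma cells (4 × 10^3) spun into ultra-low attachment round-bottom wells (1000g, 4 °C, 10 min), left 2 days to form spheroids, then exposed to inhibitors at 4 concentrations from 10 nM to 10 μM for 8 days. Imaged on day 10; spheroid area quantified by image analysis. Mean ± SEM of 6 spheroids from two cultures.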

U-87 MG [1] = assay: Antiproliferative activity against human U87 cells assessed as reduction in cell viability at 3 to 300 uM incubated for 5 days by Prestoblue reagent based assay; format: functional; settings: U-87MG ATCC
Procedure, shortened: (§1)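 Library screen: U87 (1 × 10^3/well) and T98 (5 × 10^2/well) cells seeded 48 h ahead, then exposed for 5 d to three concentrations (3, 30 and 300 μM). Viability by PrestoBlue; EC50 derived from the resulting dose-response curves. Means of three independent experiments in triplicate.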

U-87 MG [2] = assay: Antiproliferative activity against human U87 cells assessed as reduction in cell viability incubated for 5 days by Prestoblue reagent based assay; format: functional, U-87MG ATCC; settings: 120 h
Procedure, shortened: (§2)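 Glioma lines in DMEM/10% FBS/2 mM glutamine: U87 at 1 × 10^3 and T98 at 5 × 10^2 cells/well, incubated 48 h, then treated over 1–30,000 nM for 5 d. PrestoBlue viability; EC50 calculated from dose-response curves. Mean ± SEM, 3 independent experiments in triplicate.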

T98 [3] = assay: Antiproliferative activity against human T98 cells assessed as reduction in cell viability at 3 to 300 uM incubated for 5 days by Prestoblue reagent based assay; format: functional; procedure, shortened: as §1
T98 [4] = assay: Antiproliferative activity against human T98 cells assessed as reduction in cell viability incubated for 5 days by Prestoblue reagent based assay; format: functional; settings: T98, 120 h; procedure, shortened: as §2
U-87 MG [5] = assay: Antiproliferative activity against human U87 cells assessed as reduction in cell viability at 1 to 1000 nM incubated for 5 days by Prestoblue reagent based assay; format: functional; settings: U-87MG ATCC
Procedure, shortened: (§3)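 U87 (1 × 10^3/well) or T98 (5 × 10^2/well) cells, grown in DMEM with 10% FBS and 2 mM glutamine, plated 48 h before dosing at 1–1,000 nM. Viability read with PrestoBlue at day 5; EC50 values taken from dose-response curves. Mean ± SEM, three independent experiments in triplicate.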

T98 [6] = assay: Antiproliferative activity against human T98 cells assessed as reduction in cell viability at 1 to 1000 nM incubated for 5 days by Prestoblue reagent based assay; format: functional; procedure, shortened: as §3
T98 [7] = assay: Synergistic antiproliferative activity against human T98 cells assessed as reduction in cell viability at 100 nM in presence of GDC0941 incubated for 5 days by Prestoblue reagent based assay; format: functional
U-87 MG [8] = assay: Antiproliferative activity against human U87 cells assessed as reduction in cell viability at 1 to 30000 nM incubated for 5 days by Prestoblue reagent based assay; format: functional; settings: U-87MG ATCC; procedure, shortened: as §2
T98 [9] = assay: Antiproliferative activity against human T98 cells assessed as reduction in cell viability at 1 to 30000 nM incubated for 5 days by Prestoblue reagent based assay; format: functional; procedure, shortened: as §2
T98 [10] = assay: Synergistic antiproliferative activity against human T98 cells assessed as reduction in cell viability at 10 to 1000 nM in presence of GDC0941 incubated for 5 days by Prestoblue reagent based assay; format: functional
U-87 MG [11] = assay: Synergistic antiproliferative activity against human U87 cells assessed as reduction in cell viability at 10 to 1000 nM in presence of GDC0941 incubated for 5 days by Prestoblue reagent based assay; format: functional; settings: U-87MG ATCC

| Structure (SMILES) | inhibition (Homo sapiens) | inhibition (U-87 MG [1]) | EC50 (U-87 MG [2]) | inhibition (T98 [3]) | EC50 (T98 [4]) | also measured |
| --- | --- | --- | --- | --- | --- | --- |
| CC(C)n1nc(-c2ccc3oc(N)nc3c2)c2c(N)ncnc21 | Dose-dependent effect |  |  |  |  |  |
| COC(Cn1nc(-c2ccc3oc(N)nc3c2)c2c(N)ncnc21)OC |  | Active | 100 to 150 nM | Active | 100 to 150 nM |  |
| Nc1nc2cc(-c3nn(CC4CCCO4)c4ncnc(N)c34)ccc2o1 (stereo unspecified) |  | Active | 100 to 150 nM | Active | 100 to 150 nM |  |
| Nc1nc2cc(-c3nn(CC4OCCO4)c4ncnc(N)c34)ccc2o1 |  | Active | 100 to 150 nM | Active | 100 to 150 nM |  |
| CCc1c2c(nc3ccc(O)cc13)-c1cc3c(c(=O)n1C2)COC(=O)[C@]3(O)CC | Dose-dependent effect |  |  |  |  |  |
| CCOC(Cn1nc(-c2ccc3oc(N)nc3c2)c2c(N)ncnc21)OCC | Dose-dependent effect | Active | 100 to 150 nM | Active | 100 to 150 nM | inhibition (U-87 MG [5]): Active; inhibition (T98 [6]): Active; Activity (T98 [7]): Active |
| CNc1ncc2c(-c3ccc4oc(N)nc4c3)nn(CC3CCCC3)c2n1 |  |  |  |  |  | inhibition (U-87 MG [8]): Active; inhibition (T98 [9]): Active |
| Nc1ncnc2c1c(-c1cnc3[nH]ccc3c1)nn2CC1CCCC1 |  |  |  |  |  | inhibition (U-87 MG [8]): Active; inhibition (T98 [9]): Active |
| Nc1nc2cc(-c3nn(C[C@H]4CCCO4)c4ncnc(N)c34)ccc2o1 |  | Active | 100 to 150 nM | Active | 100 to 150 nM |  |
| Nc1nc2cc(-c3nn(CC4CCCC4)c4ncnc(N)c34)ccc2o1 | Dose-dependent effect | Active |  | Active |  | inhibition (U-87 MG [5]): Active; inhibition (T98 [6]): Active; Activity (T98 [10]): Active; Activity (U-87 MG [11]): Active |
| Nc1nc2cc(-c3nn(C[C@@H]4CCCO4)c4ncnc(N)c34)ccc2o1 |  | Active | 100 to 150 nM | Active | 100 to 150 nM |  |
